The values below come from ChEMBL document CHEMBL4393665 (Eur J Med Chem, 2019).

Data set [1] can be described thus: Half life in human plasma at 1 uM by LC-MS/MS analysis. In kind it is ADME, cell-free. The procedure, abridged: (§1)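 Samples were incubated in phosphate buffer or human plasma and analysed by LC-MS/MS in product ion scan mode. Analyte concentration was monitored over incubation time. The slope of ln(concentration) versus time gave the first-order degradation rate constant k, and t1/2 was calculated from k. Ketoprofen ethyl ester served as a reference to confirm that the plasma batch was enzymatically active.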

Data set [2] is described as follows: Half life in PBS at 1 uM by LC-MS/MS analysis. In kind it is physicochemical. Summed up:
as §1

Data set [3] can be described thus: Drug degradation in human plasma at 1 uM measured upto 120 mins by LC-MS/MS analysis. In kind it is ADME, cell-free. The settings on record: 2 h. Summed up: as §1
Data set [4] deals with T1, ATP-dependent translocase ABCB1 (Homo sapiens, UniProt P08183). Description: Inhibition of P-gp in human K562/DOX cells assessed as drug level causing 50% increase in nuclear pirarubicin concentration incubated for 30 mins by spectroflurometry. It is filed as cell-based. The settings on record: read-out: I0.5. Summed up:
(§2)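 Pirarubicin uptake into nuclei was measured in P-gp-overexpressing, doxorubicin-resistant K562/DOX cells. [I]0.5 is the modulator concentration giving a half-maximal increase (α = 0.5) in nuclear pirarubicin concentration. αmax is the maximum increase obtainable in resistant cells. Mean ± SE of three independent experiments.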

Data set [5] addresses T1, ATP-dependent translocase ABCB1. The data set is described as follows: Inhibition of P-gp in human K562/DOX cells assessed as drug level causing maximum increase in nuclear pirarubicin concentration incubated for 30 mins by spectroflurometry relative to control. In kind it is cell-based. The settings on record: 0.5 h. Summed up: as §2
Data set [6] shares this target. Description: Inhibition of P-glycoprotein (unknown origin) in MDCK-MDR1 assessed as reduction of ATP consumption pre-incubated for 2 hrs followed by substrate addition shaken for 5 mins by luminescence assay. It is filed as cell-based. The following applies: mdck-mdr1, 5 min.
Data set [7] has the same target. The data set is described as follows: Inhibition of P-glycoprotein-mediated Rhodamine-123 efflux in human K562 cells assessed as Rhodamine-123 accumulation at 1 uM preincubated for 15 mins followed by Rhodamine-123 addition measured after 30 mins by flow cytometry. It is filed as cell-based. The settings on record: k562, 0.5 h.
Data set [8] addresses T2, Broad substrate specificity ATP-binding cassette transporter ABCG2 (Homo sapiens, UniProt Q9UNQ0).
T2 sequence (Q9UNQ0 whole entry): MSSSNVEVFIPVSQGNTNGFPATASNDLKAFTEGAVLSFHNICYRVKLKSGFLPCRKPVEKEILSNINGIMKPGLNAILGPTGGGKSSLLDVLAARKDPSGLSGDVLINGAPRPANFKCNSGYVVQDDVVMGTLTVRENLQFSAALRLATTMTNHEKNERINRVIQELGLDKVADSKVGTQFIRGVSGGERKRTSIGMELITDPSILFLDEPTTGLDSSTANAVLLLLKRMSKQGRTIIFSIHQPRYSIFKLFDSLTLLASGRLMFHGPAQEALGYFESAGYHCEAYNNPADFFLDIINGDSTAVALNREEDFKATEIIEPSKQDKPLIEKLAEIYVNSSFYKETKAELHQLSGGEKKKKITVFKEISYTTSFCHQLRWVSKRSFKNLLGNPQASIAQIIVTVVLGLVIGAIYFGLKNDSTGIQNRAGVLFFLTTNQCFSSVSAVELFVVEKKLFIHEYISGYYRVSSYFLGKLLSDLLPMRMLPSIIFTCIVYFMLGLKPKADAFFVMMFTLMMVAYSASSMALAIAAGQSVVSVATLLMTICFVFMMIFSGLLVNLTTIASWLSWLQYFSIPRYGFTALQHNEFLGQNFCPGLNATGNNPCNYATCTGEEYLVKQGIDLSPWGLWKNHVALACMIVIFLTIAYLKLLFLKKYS
Description: Inhibition of BCRP (unknown origin) in MDCK-BCRP assessed as inhibtion of hoechst 33342 transport incubated for 30 mins by fluorescence assay.

The target in data set [9] is T1, ATP-dependent translocase ABCB1. Description: Inhibition of P-glycoprotein (unknown origin) in MDCK-MDR1 assessed as inhibtion of calcein-AM transport incubated for 30 mins by fluorescence assay. In kind it is cell-based.

T1 sequence (P08183 whole entry): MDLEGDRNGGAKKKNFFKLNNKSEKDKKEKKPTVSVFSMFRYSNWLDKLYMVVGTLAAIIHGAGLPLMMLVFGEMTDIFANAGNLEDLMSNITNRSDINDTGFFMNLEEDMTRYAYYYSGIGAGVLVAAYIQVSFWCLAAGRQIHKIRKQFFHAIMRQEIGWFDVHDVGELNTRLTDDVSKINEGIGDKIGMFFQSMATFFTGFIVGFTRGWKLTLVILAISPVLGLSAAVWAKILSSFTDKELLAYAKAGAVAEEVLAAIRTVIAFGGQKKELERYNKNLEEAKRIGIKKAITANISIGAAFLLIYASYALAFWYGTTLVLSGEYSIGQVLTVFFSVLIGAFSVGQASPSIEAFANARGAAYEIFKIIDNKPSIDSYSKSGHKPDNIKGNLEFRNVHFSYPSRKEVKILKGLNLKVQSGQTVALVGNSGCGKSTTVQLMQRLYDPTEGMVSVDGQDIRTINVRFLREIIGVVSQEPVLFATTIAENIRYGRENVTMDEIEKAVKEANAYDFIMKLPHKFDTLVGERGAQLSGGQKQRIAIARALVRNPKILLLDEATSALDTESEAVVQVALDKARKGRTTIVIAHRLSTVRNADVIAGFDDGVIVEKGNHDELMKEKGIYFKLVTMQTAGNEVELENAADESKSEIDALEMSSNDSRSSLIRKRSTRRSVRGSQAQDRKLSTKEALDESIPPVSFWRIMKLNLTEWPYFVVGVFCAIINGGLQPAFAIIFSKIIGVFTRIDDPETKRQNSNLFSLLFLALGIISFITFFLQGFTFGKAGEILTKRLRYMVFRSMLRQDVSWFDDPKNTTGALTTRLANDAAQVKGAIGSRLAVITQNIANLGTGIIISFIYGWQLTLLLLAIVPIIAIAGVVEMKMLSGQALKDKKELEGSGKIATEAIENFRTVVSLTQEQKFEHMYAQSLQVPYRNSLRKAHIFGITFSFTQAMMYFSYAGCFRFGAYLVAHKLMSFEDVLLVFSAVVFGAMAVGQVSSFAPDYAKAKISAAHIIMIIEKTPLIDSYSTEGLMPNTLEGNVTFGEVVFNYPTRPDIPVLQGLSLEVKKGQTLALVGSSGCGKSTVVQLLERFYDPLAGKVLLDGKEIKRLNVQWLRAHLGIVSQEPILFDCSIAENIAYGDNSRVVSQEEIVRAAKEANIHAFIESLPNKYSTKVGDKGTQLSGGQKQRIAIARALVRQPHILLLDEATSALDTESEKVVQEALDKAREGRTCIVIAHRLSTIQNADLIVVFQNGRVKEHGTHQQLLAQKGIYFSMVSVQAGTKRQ

Regarding `COc1cc(/C=C/C(=O)OCCCCCN(C)CCCCCOC(=O)c2cc(OC)c(OC)c(OC)c2)cc(OC)c1OC`, the half-life at 1 µM in data set [1] and in data set [2] was above 4 h each time.
Consider `COc1cc(/C=C/C(=O)OCCCN(C)CCCCCOC(=O)c2cc(OC)c(OC)c(OC)c2)cc(OC)c1OC`, for which the Stability entry in data set [3] is given as “Unstable”. Besides, the values for the half-life at 1 µM in data set [1] and in data set [2] were 0.683 h and above 4 h, respectively.
On to `COc1cc(/C=C/C(=O)OCCCCCN(C)CCCOC(=O)c2cc(OC)c(OC)c(OC)c2)cc(OC)c1OC`, for which the half-life at 1 µM in data set [1] and in [2] was above 4 h each time.
Regarding `CCOC(=O)C(C)c1cccc(C(=O)c2ccccc2)c1` (configuration not stated), the half-life (commonly how long it takes for the measured level to halve) at 1 µM in data set [1] amounted to 1.78 h.
Regarding `COc1cc(/C=C/C(=O)OCCN(C)CCCCCCCOC(=O)c2cc(OC)c(OC)c(OC)c2)cc(OC)c1OC`, in data set [4], the IC50 came out at 70 nM. Also, the Alpha max in data set [5] came out at 0.79. For the same compound, the half-life at 1 µM in [1] and in data set [2] was above 4 h throughout.
`COc1cc(/C=C/C(=O)OCCCCCCCN(C)CCOC(=O)c2c3ccccc3cc3ccccc23)cc(OC)c1OC`: the IC50 in [4] came to 20 nM. Also, the Alpha max in data set [5] was 0.98. For the same compound, the half-life at 1 µM in data set [1] and in data set [2] was above 4 h in each case.
Turning to `COc1cc(/C=C/C(=O)OCCCCCCN(C)CCCOC(=O)c2cc(OC)c(OC)c(OC)c2)cc(OC)c1OC`, the IC50 in [4] was found to be 240 nM. Further, the Alpha max in data set [5] worked out at 0.9. The half-life at 1 µM in data set [1] and in data set [2] was above 4 h throughout.
Regarding `COc1cc(/C=C/C(=O)OCCN(C)CCCCCCCCOC(=O)c2c3ccccc3cc3ccccc23)cc(OC)c1OC`, the IC50 in [4] amounted to 40 nM. The “inhibition (INH)” value in [6] and in data set [7] was “Not Active” throughout. Further, the Alpha max in [5] was determined as 0.96. For the same compound, the half-life at 1 µM in data set [1] and in [2] was above 4 h throughout. Further, the results for the EC50 in data set [8] and in data set [9] were 5100 nM and 920 nM, respectively.
Turning to `COc1cc(/C=C/C(=O)OCCCCCCN(C)CCCCOC(=O)c2cc(OC)c(OC)c(OC)c2)cc(OC)c1OC`, the IC50 in data set [4] is 10 nM. The “inhibition (INH)” value is recorded as “Active” in data set [6] and “Not Active” in data set [7]. Also, the Alpha max in data set [5] amounted to 0.99. The half-life at 1 µM in [1] and in data set [2] was above 4 h throughout. Besides, the EC50 (commonly the concentration needed to bring the measured effect to its halfway point) in data set [8] is 16000 nM; in data set [9], 200 nM.
On to `COc1cc(/C=C/C(=O)OCCN(C)CCCCCCCCOC(=O)c2cc(OC)c(OC)c(OC)c2)cc(OC)c1OC`, for which the IC50 in data set [4] is 40 nM. The “inhibition (INH)” value in data set [6] and in data set [7] was “Not Active” each time. Besides, the Alpha max in data set [5] stood at 0.91. For the same compound, the half-life at 1 µM in data set [1] and in data set [2] was above 4 h each time. The half-maximal effective concentration (EC50) in data set [8] is 4500 nM; in data set [9], 220 nM.
On to `COc1cc(/C=C/C(=O)OCCCCCN(C)CCCCOC(=O)c2cc(OC)c(OC)c(OC)c2)cc(OC)c1OC`, for which the IC50 in [4] was determined as 100 nM. Further, in data set [5], the Alpha max worked out at 0.94. Also, the half-life at 1 µM in data set [1] and in data set [2] was above 4 h each time.
Take `COc1cc(/C=C/C(=O)OCCCCN(C)CCCCCCOC(=O)c2cc(OC)c(OC)c(OC)c2)cc(OC)c1OC`: in [4], the IC50 was 70 nM. Besides, in [3], the Stability result is reported as “Unstable”. Further, in data set [5], the Alpha max was 0.99. Moreover, the half-life at 1 µM in data set [1] was 2.05 h; in data set [2] it was above 4 h.
`COc1cc(/C=C/C(=O)OCCCCCCN(C)CCCOC(=O)c2c3ccccc3cc3ccccc23)cc(OC)c1OC`: the IC50 in data set [4] is 30 nM. For the same compound, in data set [5], the Alpha max was determined as 0.99. Also, the half-life at 1 µM in data set [1] and in data set [2] was above 4 h throughout.
With `COc1cc(/C=C/C(=O)OCCN(C)CCCCCCOC(=O)c2cc(OC)c(OC)c(OC)c2)cc(OC)c1OC`, the IC50 in [4] was 460 nM. For the same compound, the Alpha max in data set [5] amounted to 0.91. Besides, the half-life at 1 µM in data set [1] and in data set [2] was above 4 h throughout.
Turning to `COc1cc(/C=C/C(=O)OCCCCCCCCN(C)CCOC(=O)c2cc(OC)c(OC)c(OC)c2)cc(OC)c1OC`, in data set [4], the IC50 was determined as 20 nM. Also, the “inhibition (INH)” value in data set [6] and in data set [7] was “Not Active” in each case. In data set [5], the Alpha max is 0.93. The half-life at 1 µM in data set [1] and in data set [2] was above 4 h throughout. Also, the EC50 is 3800 nM in data set [8] and 300 nM in [9].
As to `COc1cc(/C=C/C(=O)OCCCCN(C)CCCCCOC(=O)c2c3ccccc3cc3ccccc23)cc(OC)c1OC`, the IC50 in data set [4] came to 40 nM. Besides, the Alpha max in data set [5] was 0.94. Also, the half-life at 1 µM in [1] and in data set [2] was above 4 h throughout.
Consider `COc1cc(/C=C/C(=O)OCCCN(C)CCCCCCOC(=O)c2c3ccccc3cc3ccccc23)cc(OC)c1OC`, for which the IC50 in data set [4] was 40 nM. Moreover, the Alpha max in [5] is 0.92. The half-life at 1 µM in data set [1] and in [2] was above 4 h in each case.
As for `COc1cc(/C=C/C(=O)OCCCN(C)CCCCCCCOC(=O)c2cc(OC)c(OC)c(OC)c2)cc(OC)c1OC`, in data set [4], the IC50 worked out at 80 nM. For the same compound, the Stability result in [3] is listed as “Unstable”. For the same compound, in data set [5], the Alpha max worked out at 0.97. The half-life at 1 µM was 0.75 h in [1] and above 4 h in data set [2].
For the compound `COc1cc(/C=C/C(=O)OCCCCCN(C)CCCCOC(=O)c2c3ccccc3cc3ccccc23)cc(OC)c1OC`, the IC50 in [4] was determined as 30 nM. Further, in [5], the Alpha max turned out to be 0.99. For the same compound, the half-life at 1 µM in [1] and in data set [2] was above 4 h throughout.
`COc1cc(/C=C/C(=O)OCCCCCCN(C)CCOC(=O)c2cc(OC)c(OC)c(OC)c2)cc(OC)c1OC`: in data set [4], the IC50 was 190 nM. In data set [5], the Alpha max turned out to be 0.77. Besides, the half-life at 1 µM in [1] and in [2] was above 4 h throughout.
Regarding `COc1cc(/C=C/C(=O)OCCCCCCN(C)CCOC(=O)c2c3ccccc3cc3ccccc23)cc(OC)c1OC`, the IC50 in data set [4] turned out to be 40 nM. Besides, the Alpha max in data set [5] turned out to be 0.94. For the same compound, the half-life at 1 µM in data set [1] and in data set [2] was above 4 h each time.
For the compound `COc1cc(/C=C/C(=O)OCCCCCCCN(C)CCOC(=O)c2cc(OC)c(OC)c(OC)c2)cc(OC)c1OC`, the IC50 in [4] came to 40 nM. Moreover, the Alpha max in data set [5] is 0.99. Besides, the half-life at 1 µM in data set [1] and in data set [2] was above 4 h throughout.
In the case of `COc1cc(/C=C/C(=O)OCCN(C)CCCCCCCOC(=O)c2c3ccccc3cc3ccccc23)cc(OC)c1OC`, the IC50 in data set [4] turned out to be 170 nM. In addition, in data set [5], the Alpha max was determined as 0.88. Besides, the half-life at 1 µM in data set [1] and in data set [2] was above 4 h each time.
As for `COc1cc(/C=C/C(=O)OCCN(C)CCCCCCOC(=O)c2c3ccccc3cc3ccccc23)cc(OC)c1OC`, the IC50 in data set [4] amounted to 200 nM. In addition, the Alpha max in [5] was 0.79. For the same compound, the half-life at 1 µM in data set [1] and in [2] was above 4 h throughout.
`COc1cc(/C=C/C(=O)OCCCCCCCN(C)CCCOC(=O)c2c3ccccc3cc3ccccc23)cc(OC)c1OC`: the IC50 in [4] turned out to be 10 nM. Also, the “inhibition (INH)” value in [6] and in data set [7] was “Not Active” each time. Besides, the Alpha max in data set [5] was determined as 0.93. The half-life at 1 µM in [1] and in [2] was above 4 h in each case. For the same compound, the EC50 in data set [8] was 3900 nM; in data set [9], 230 nM.
Turning to `COc1cc(/C=C/C(=O)OCCCCCCCCN(C)CCOC(=O)c2c3ccccc3cc3ccccc23)cc(OC)c1OC`, in data set [4], the IC50 stood at 50 nM. For the same compound, the “inhibition (INH)” value in data set [6] and in [7] was “Not Active” each time. Also, the Alpha max in [5] is given as 0.99. The half-life at 1 µM in [1] and in data set [2] was above 4 h each time. Moreover, the results for the 50% effective concentration (EC50) in data set [8] and in data set [9] were 5400 nM and 340 nM, respectively.
